Structures are written as SMILES. Activity calls are given as the source filed them. No cut-off for these calls is given here.

The species entered for data set [1] is Mus musculus. Nature of the data set: Alopecia in mice observed at low dose with Hypervitaminosis; 0/16. Format: functional, organism-based.
Data set [2] is filed under the species Mus musculus. Nature of the data set: Alopecia in mice observed at mid dose 2 with Hypervitaminosis; 3/16. The format is functional, organism-based.
For data set [3], the species on record is Mus musculus. Nature of the data set: Alopecia in mice observed at high dose with Hypervitaminosis; 4/16. Format: functional, organism-based.
The species named for data set [4] is Mus musculus. Nature of the data set: Skin scaling in mice at mid dose 1 with Hypervitaminosis; 0/16. Format: functional, organism-based.
The species named for data set [5] is Mus musculus. Nature of the data set: Skin scaling in mice at high dose with Hypervitaminosis; 2/16. The format is functional, organism-based.
The species named for data set [6] is Mus musculus. Nature of the data set: Effect of compound on serum Alkaline phosphatase levels in mice at low dose on day 36. Format: functional. Put shortly: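 Male B6D2F1 mice dosed daily by oral gavage in corn oil at low, mid 1, mid 2 or high dose. Blood sampled on set days (8, 29, 36, 65) for clinical chemistry, serum alkaline phosphatase and triglycerides. Group mean ± SD reported as % relative to vehicle 1; significance p < 0.05 versus corn oil vehicle.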

Data set [7] is filed under the species Mus musculus. Nature of the data set: Enlarged lymph in gross pathological observations in mice with hypervitaminosis A in mice at high dose with gross observations/total number of mice in group; 8/16. The format is functional, organism-based.
For data set [8], the species on record is Mus musculus. Nature of the data set: Compound toxicity determined by total dose to termination (day 25/65) in high dose. Format: functional. Summed up: (§1)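 Male B6D2F1 mice given daily oral gavage in corn oil; dosages increased during the study (day 30 or day 51 depending on compound). Cumulative dose in mg/kg administered up to termination (day 65, or day 25 for TTNPB 0.01/0.05 mg/kg/day groups).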

The species named for data set [9] is Mus musculus. Nature of the data set: Compound toxicity determined by total dose to termination (day 25/65) in low dose. Format: functional. Put shortly:
as §1

For data set [10], the species on record is Mus musculus. Nature of the data set: Fracture incidence in mouse at high dose; 4/7.
Data set [11] relates to Mus musculus. Nature of the data set: Effect of compound on adrenal to body weight ratios in mice at 0.2 mg/kg/day dose; all the animals died by day 65. Format: functional, organism-based.
The test system of data set [12] is Mus musculus. Nature of the data set: Effect of compound on adrenal to body weight ratios in mice at 0.4 mg/kg/day dose; all the animals died by day 65. Format: functional, organism-based.
In data set [13] the test system is Mus musculus. Nature of the data set: Effect of compound on right testicle to body weight ratios in mice at 0.01 mg/kg/day dose on day 25. Format: functional, organism-based.
Data set [14] relates to Mus musculus. Nature of the data set: Total dose of 10% weight loss in mice at 0.05 mg/kg/day. Format: functional.
Data set [15] deals with Mus musculus. Nature of the data set: Alopecia observed at 0.05 mg/kg/day dose in mice with hypervitaminosis; 8/8. The format is functional, organism-based.
Data set [16] relates to Mus musculus. Nature of the data set: Avoiding pressure on limbs at 0.2 mg/kg/day dose in mice with hypervitaminosis; 0/16. The conditions noted are these: Limb. Format: functional, organism-based.
Data set [17] concerns Mus musculus. Nature of the data set: Avoiding pressure on limbs at 0.8 mg/kg/day dose in mice hypervitaminosis; 0/16. Format: functional, organism-based. Particulars: Limb.
The subject of data set [18] is Mus musculus. Nature of the data set: Enlarged lymph in gross pathological observations with hypervitaminosis A in mice at 0.01 mg/kg/day dose with gross observations/total number of animals in group; 6/8. Format: functional, organism-based.
Data set [19] concerns Mus musculus. Nature of the data set: Enlarged spleen in Gross pathological observations with hypervitaminosis A at 0.01 mg/kg/day dose with gross observations/total number of animals in group; 5/8. The format is functional, organism-based.
Data set [20] concerns Mus musculus. Nature of the data set: Enlarged spleen in Gross pathological observations with hypervitaminosis A in mice at 0.1 mg/kg/day dose with gross observations/total number of animals in group; 4/16. The format is functional, organism-based.
Data set [21] has as its system Mus musculus. Nature of the data set: Enlarged spleen in gross pathological observations with hypervitaminosis A at 0.05 mg/kg/day dose with gross observations/total number of animals in group; 5/8. Format: functional, organism-based.
Data set [22] concerns Mus musculus. Nature of the data set: Skin scaling at 0.2 mg/kg/day in mice with hypervitaminosis; 14/16. The format is functional, organism-based.
Data set [23] has as its system Mus musculus. Nature of the data set: Skin scaling at 0.4 mg/kg/day in mice with hypervitaminosis; 15/16. The format is functional, organism-based.
For data set [24], the system named is Mus musculus. Nature of the data set: Skin scaling at 0.8 mg/kg/day in mice with hypervitaminosis; 12/16. Format: functional, organism-based.
Data set [25] is described as follows: Mortality rate in mice at 0.01 mg/kg/day. The conditions noted are these: mouse, in vivo. Format: ADME, organism-based. Put shortly:
(§2)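 Male B6D2F1 mice given compound daily by gavage in corn oil at the stated dose levels, with corn oil vehicle controls. Deaths counted as animals found dead or sacrificed moribund, with day(s) of death recorded. Heteroarotinoid groups ran to day 65 and low-dose reference groups to day 25.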

Data set [26] in a line: Mortality rate in mice at 0.4 mg/kg/day; range (8-19). Format: ADME, organism-based. The conditions noted are these: mouse, in vivo. Summed up: as §2
The nature of data set [27]: Mortality rate in mice at 0.8 mg/kg/day; range (7-8). The format is ADME, organism-based. The conditions noted are these: mouse, in vivo. Put shortly:
as §2

In data set [28] the test system is Mus musculus. Nature of the data set: Fracture incidents in mouse at 0.8 mg/kg/day; 0/16.
Data set [29] concerns Mus musculus. Nature of the data set: Average number of fractures per mouse at 0.8 mg/kg/day.
The test system of data set [30] is Mus musculus. Nature of the data set: Average number of fractures per mouse at 0.4 mg/kg/day.
In data set [31] the test system is Mus musculus. Nature of the data set: Average number of fractures per mouse at 0.01 mg/kg/day.
The subject of data set [32] is Mus musculus. Nature of the data set: Average number of fractures per mouse at 0.2 mg/kg/day; 1/3.
Data set [33] relates to Mus musculus. Nature of the data set: Effects of retinoids on thymus to body weight ratios in mice at 0.01 mg/kg/day dose.
Data set [34] relates to Mus musculus. Nature of the data set: Effects of retinoids on thymus to body weight ratios in mice at 0.05 mg/kg/day dose.
The species entered for data set [35] is Mus musculus. Nature of the data set: Effect of compound on Spleen to body weight ratios in mice at low dose. Format: functional. Put shortly: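 Male B6D2F1 mice dosed daily by gavage with compound in corn oil; vehicle 1 (corn oil) controls run to termination on day 65. Low, mid 1, mid 2 and high dose groups, with dosage increases partway through the study. Organ-to-body weight ratios (×1000) taken at necropsy on day 65, reported as mean ± SD for 4 to 8 animals and as % difference from vehicle.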

The species entered for data set [36] is Mus musculus. Nature of the data set: Alopecia in mice observed at low dose with Hypervitaminosis; 1/16. Format: functional, organism-based.
For data set [37], the species on record is Mus musculus. Nature of the data set: Alopecia in mice observed at high dose with Hypervitaminosis; 1/16. Format: functional, organism-based.
Data set [38] is filed under the species Mus musculus. Nature of the data set: Enlarged lymph in gross pathological observations in mice with hypervitaminosis A at mid dose 2 with gross observations/total number of mice in group; 2/16. The format is functional, organism-based.
The species entered for data set [39] is Mus musculus. Nature of the data set: Average number of fractures per mouse at lmid dose 1.

Take `CC(/C=C/C=C(\C)c1ccc2c(c1)C(C)(C)CCO2)=C\C(=O)O`: the outcome in data set [1], in data set [2], in data set [4] and in data set [5] was inactive. Moreover, the Activity result in [3] is “Weak activity”.
Consider `C/C(=C\c1ccc(C(=O)O)cc1)c1ccc2c(c1)C(C)(C)CCO2`, for which the Activity in data set [6] is 77.4; in data set [7], “Weak activity”; in [10] it was “Weak activity”. For the same compound, the Total dose in [8] is 1176.8 mg/kg; in [9], 147.1 mg/kg.
Turning to `C/C(=C\c1ccc(C(=O)O)cc1)c1ccc2c(c1)C(C)(C)CCC2(C)C`, the Activity entry was “Toxic” in data set [11]; “Toxic” in data set [12]; “Toxic” in data set [13]; “Weak activity” in [19]; “Weak activity” in [20]; “Weak activity” in data set [21]. Further, the Activity in data set [29] was 0; in [30], 0.4; in data set [31] it was 0.1; in data set [32] it was “Weak activity”; in data set [33] it was “Toxic”; in data set [34], “Toxic”. The Dose in data set [14] turned out to be 0.4 mg/kg. The outcome in data set [15], in data set [18], in data set [22], in data set [23] and in data set [24] was Active. In addition, the result in [16], in [17] and in data set [28] was inactive. The figures for the Mortality in data set [25], in data set [26] and in [27] were 0 day of death, 14 day of death and 16 day of death, respectively.
On to `CC(/C=C/C=C(\C)c1ccc2c(c1)C(C)(C)CCS2)=C\C(=O)O`, for which the Activity turned out to be 2.1 in [35] and 0 in data set [39]. Besides, the outcome in data set [36], in [37] and in [38] was inactive.

Values taken from ChEMBL document CHEMBL1130202, “Biologically active heteroarotinoids exhibiting anticancer activity and decreased toxicity” (J Med Chem, 1997).
